Measured values from ChEMBL document CHEMBL1821622, “Thiazole- and imidazole-containing peptidomimetic inhibitors of protein farnesyltransferase” (Bioorg Med Chem Lett, 2011).
Activity calls are given as the source filed them. The rule behind the calls is not given here.

How the values were obtained:
[1] = (§1) Inhibition of rat recombinant FTase using Dansyl-Gly-Cys-Val-Leu-Ser-OH peptide and farnesyl-pyrophosphate substrates measured every 15 seconds for 5 mins by fluorescent assay
[2] = (§2) Inhibition of cell proliferation in RASMC cells after 72 hrs by Coulter Counter method; format: functional, cell-based, Rattus norvegicus
Procedure, shortened: (§3)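 Rat aortic SMCs were seeded at 2 × 10^5 cells per 35 mm dish in DMEM with 10% FCS. Cells were counted after trypsinization. DMSO was at most 0.5% final. IC50 came from linear regression of log concentration vs logit.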

[3] = species on record: Rattus norvegicus; experiment: as §1
[4] = test system: RASMC; experiment: as §2; format: functional, cell-based; conditions: Rattus norvegicus; procedure, shortened: as §3
[5] = test system: RASMC; experiment: Inhibition of rat Ftase in RASMC cells assessed as reduction of Ras prenylation at 50 to 100 uM after 72 hrs by Western blot analysis relative to control; format: cell-based
Procedure, shortened: (§4)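 Rat SMCs were seeded at 4 × 10^5 per 60 mm dish and taken through the same serum arrest and restimulation as the proliferation assay, with 72 h exposure. Cells were lysed for 30 min on ice in Tris pH 7.5/NaCl/NP-40 buffer with inhibitors and cleared at 15,000g. Protein was measured by BCA. Lysates were run on reducing SDS-PAGE and immunoblotted with anti-Ras (RAS10) using ECL. The slower band is unprenylated Ras; the faster band is prenylated Ras.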

[6] = test system: RASMC; experiment: Inhibition of rat Ftase in RASMC cells assessed as reduction in Ras prenylation at 2 uM after 72 hrs by Western blot analysis; format: cell-based; procedure, shortened: as §4
[7] = Rattus norvegicus, RASMC, 72 h, read-out: IC50

## CSCC[C@H](NC(=O)c1ccc(NC(=O)Cc2csc(SC)n2)cc1-c1ccccc1C)C(=O)O
[1]
  IC50: Not Active

## CSCC[C@H](NC(=O)c1ccc(NC(=O)Cc2c[nH]c(S)n2)cc1-c1ccccc1C)C(=O)OC(C)C
[2]; [7]
  IC50: 226000 nM

## CSCC[C@H](NC(=O)c1ccc(NC(=O)CCc2c[nH]c(S)n2)cc1-c1ccccc1C)C(=O)OC(C)C
[2]; [7]
  IC50: 34000 nM

## CSCC[C@H](NC(=O)c1ccc(NC(=O)CCc2csc(SC)n2)cc1-c1ccccc1C)C(=O)OC(C)C
[2]; rasmc
  IC50: Not Active

## CSCC[C@H](NC(=O)c1ccc(NC(=O)Cc2csc(S)n2)cc1-c1ccccc1C)C(=O)OC(C)C
[2]; [7]
  IC50: 21000 nM

## CSCC[C@H](NC(=O)c1ccc(NC(=O)Cc2csc(S)n2)cc1-c1ccccc1C)C(=O)O
[1]; read-out: IC50
  IC50: 538 nM

## CSCC[C@H](NC(=O)c1ccc(NC(=O)CCc2csc(S)n2)cc1-c1ccccc1C)C(=O)OC(C)C
[2]; [7]
  IC50: 25000 nM

## CSCC[C@H](NC(=O)c1ccc(NC(=O)CCc2csc(N)n2)cc1-c1ccccc1C)C(=O)O
[1]; read-out: IC50
  IC50: 390 nM

## CSCC[C@H](NC(=O)c1ccc(NC(=O)CCc2csc(N)n2)cc1-c1ccccc1C)C(=O)OC(C)C
[2]; rasmc
  IC50: Not Active

## CSCC[C@H](NC(=O)c1ccc(NC(=O)Cc2csc(N)n2)cc1-c1ccccc1C)C(=O)OC(C)C
[2]; [7]
  IC50: 107000 nM

## CSCC[C@H](NC(=O)c1ccc(NC(=O)CCc2csc(S)n2)cc1-c1ccccc1C)C(=O)O
[1]; read-out: IC50
  IC50: 526 nM

## CSCC[C@H](NC(=O)c1ccc(NC(=O)CCc2csc(SC)n2)cc1-c1ccccc1C)C(=O)O
[1]; read-out: IC50
  IC50: 415 nM

## CSCC[C@H](NC(=O)c1ccc(NC(=O)Cc2csc(SC)n2)cc1-c1ccccc1C)C(=O)OC(C)C
[2]; rasmc
  IC50: Not Active

## CSCC[C@H](NC(=O)c1ccc(NC(=O)Cc2csc(N)n2)cc1-c1ccccc1C)C(=O)O
[1]; read-out: IC50
  IC50: 49 nM
[3]
  inhibition: Dose-dependent effect
[4]
  inhibition: Dose-dependent effect
[5]
  inhibition: Dose-dependent effect

## CCC(C)(C)C(=O)O[C@H]1C[C@@H](C)C=C2C=C[C@H](C)[C@H](CC[C@@H]3C[C@@H](O)CC(=O)O3)[C@H]21
[6]
  inhibition: Active

## CSCC[C@H](NC(=O)c1ccc(NC(=O)Cc2c[nH]c(S)n2)cc1-c1ccccc1C)C(=O)O
[1]; read-out: IC50
  IC50: 122 nM

## CSCC[C@H](NC(=O)c1ccc(NC[C@@H](N)CS)cc1-c1ccccc1)C(=O)O
[1]; read-out: IC50
  IC50: 9 nM

## CSCC[C@H](NC(=O)c1ccc(NC(=O)CCc2c[nH]c(S)n2)cc1-c1ccccc1C)C(=O)O
[1]
  IC50: Not Active
